According to ChEMBL document CHEMBL3351385, “Synthesis and preliminary mechanistic evaluation of 5-(p-tolyl)-1-(quinolin-2-yl)pyrazole-3-carboxylic acid amides with potent antiproliferative activity on human cancer cell lines” (Eur J Med Chem, 2014):
Calls of active or inactive are those of the source. No cut-off for these calls is given here.

Columns and labels:
[1] = biological target: Serine/threonine-protein kinase pim-1 (Homo sapiens) (UniProt P11309); assay: Inhibition of PIM1 (unknown origin) assessed as remaining enzyme activity at 10 uM by radioactive [33P]-ATP filter binding assay
Serine/threonine-protein kinase pim-1 (Homo sapiens), sequence (P11309 whole entry, looked up): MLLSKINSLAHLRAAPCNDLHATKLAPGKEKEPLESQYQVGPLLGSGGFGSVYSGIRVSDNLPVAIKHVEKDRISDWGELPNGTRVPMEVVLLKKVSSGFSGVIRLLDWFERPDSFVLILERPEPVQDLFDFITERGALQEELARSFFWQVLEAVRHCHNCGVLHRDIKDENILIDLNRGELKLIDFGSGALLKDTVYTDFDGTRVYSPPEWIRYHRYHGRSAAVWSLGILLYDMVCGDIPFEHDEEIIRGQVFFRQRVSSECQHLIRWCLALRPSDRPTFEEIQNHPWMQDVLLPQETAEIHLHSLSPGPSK

[2] = biological target: Calcium/calmodulin-dependent protein kinase type 1 (Homo sapiens) (UniProt Q14012); assay: Inhibition of CAMK1 (unknown origin) assessed as remaining enzyme activity at 10 uM by radioactive [33P]-ATP filter binding assay
Calcium/calmodulin-dependent protein kinase type 1 (Homo sapiens), sequence (Q14012 whole entry, looked up): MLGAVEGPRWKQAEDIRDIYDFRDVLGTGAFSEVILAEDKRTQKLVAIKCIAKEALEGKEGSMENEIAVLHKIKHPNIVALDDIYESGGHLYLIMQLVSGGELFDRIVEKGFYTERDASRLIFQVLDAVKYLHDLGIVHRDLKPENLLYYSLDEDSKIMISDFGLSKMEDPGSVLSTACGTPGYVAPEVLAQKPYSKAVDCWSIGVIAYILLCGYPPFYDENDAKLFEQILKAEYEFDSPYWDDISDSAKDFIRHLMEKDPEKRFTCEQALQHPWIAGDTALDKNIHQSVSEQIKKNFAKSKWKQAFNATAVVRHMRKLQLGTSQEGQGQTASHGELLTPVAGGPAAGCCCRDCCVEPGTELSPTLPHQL
Summary of the method: (§1)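 A single 10 µM concentration was tested across a 140-kinase panel. Activity was measured by a radioactive 33P-ATP filter-binding assay run at the International Center for Kinase Profiling, University of Dundee.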

[3] = biological target: MAP kinase-activated protein kinase 3 (Homo sapiens) (UniProt Q16644); assay: Inhibition of MAPKAPK3 (unknown origin) assessed as remaining enzyme activity at 10 uM by radioactive [33P]-ATP filter binding assay
[4] = biological target: Serine/threonine-protein kinase pim-2 (Homo sapiens) (UniProt Q9P1W9); assay: Inhibition of PIM2 (unknown origin) assessed as remaining enzyme activity at 10 uM by radioactive [33P]-ATP filter binding assay
[5] = biological target: Serine/threonine-protein kinase PINK1, mitochondrial (Homo sapiens) (UniProt Q9BXM7); assay: Inhibition of PINK (unknown origin) assessed as remaining enzyme activity at 10 uM by radioactive [33P]-ATP filter binding assay
Serine/threonine-protein kinase PINK1, mitochondrial (Homo sapiens), sequence (Q9BXM7 whole entry): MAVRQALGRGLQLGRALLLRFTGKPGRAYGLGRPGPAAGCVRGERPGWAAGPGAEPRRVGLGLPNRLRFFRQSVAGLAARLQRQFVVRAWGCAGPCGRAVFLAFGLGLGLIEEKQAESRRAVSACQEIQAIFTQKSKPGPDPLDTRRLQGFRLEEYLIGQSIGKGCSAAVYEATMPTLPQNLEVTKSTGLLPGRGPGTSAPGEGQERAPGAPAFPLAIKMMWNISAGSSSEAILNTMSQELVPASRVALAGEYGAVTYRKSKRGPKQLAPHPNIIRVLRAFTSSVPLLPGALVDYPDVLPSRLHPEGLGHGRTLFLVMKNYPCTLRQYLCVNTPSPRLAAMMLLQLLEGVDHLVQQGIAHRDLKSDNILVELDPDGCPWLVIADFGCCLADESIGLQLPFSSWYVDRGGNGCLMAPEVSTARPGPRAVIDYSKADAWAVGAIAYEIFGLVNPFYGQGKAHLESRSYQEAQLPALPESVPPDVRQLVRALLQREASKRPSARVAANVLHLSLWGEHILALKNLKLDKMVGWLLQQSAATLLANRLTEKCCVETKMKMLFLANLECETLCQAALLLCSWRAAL

[6] = biological target: Ephrin type-A receptor 2 (Homo sapiens) (UniProt P29317); assay: Inhibition of EPHA2 (unknown origin) assessed as remaining enzyme activity at 10 uM by radioactive [33P]-ATP filter binding assay; summary of the method: as §1
Ephrin type-A receptor 2 (Homo sapiens), sequence (P29317 whole entry): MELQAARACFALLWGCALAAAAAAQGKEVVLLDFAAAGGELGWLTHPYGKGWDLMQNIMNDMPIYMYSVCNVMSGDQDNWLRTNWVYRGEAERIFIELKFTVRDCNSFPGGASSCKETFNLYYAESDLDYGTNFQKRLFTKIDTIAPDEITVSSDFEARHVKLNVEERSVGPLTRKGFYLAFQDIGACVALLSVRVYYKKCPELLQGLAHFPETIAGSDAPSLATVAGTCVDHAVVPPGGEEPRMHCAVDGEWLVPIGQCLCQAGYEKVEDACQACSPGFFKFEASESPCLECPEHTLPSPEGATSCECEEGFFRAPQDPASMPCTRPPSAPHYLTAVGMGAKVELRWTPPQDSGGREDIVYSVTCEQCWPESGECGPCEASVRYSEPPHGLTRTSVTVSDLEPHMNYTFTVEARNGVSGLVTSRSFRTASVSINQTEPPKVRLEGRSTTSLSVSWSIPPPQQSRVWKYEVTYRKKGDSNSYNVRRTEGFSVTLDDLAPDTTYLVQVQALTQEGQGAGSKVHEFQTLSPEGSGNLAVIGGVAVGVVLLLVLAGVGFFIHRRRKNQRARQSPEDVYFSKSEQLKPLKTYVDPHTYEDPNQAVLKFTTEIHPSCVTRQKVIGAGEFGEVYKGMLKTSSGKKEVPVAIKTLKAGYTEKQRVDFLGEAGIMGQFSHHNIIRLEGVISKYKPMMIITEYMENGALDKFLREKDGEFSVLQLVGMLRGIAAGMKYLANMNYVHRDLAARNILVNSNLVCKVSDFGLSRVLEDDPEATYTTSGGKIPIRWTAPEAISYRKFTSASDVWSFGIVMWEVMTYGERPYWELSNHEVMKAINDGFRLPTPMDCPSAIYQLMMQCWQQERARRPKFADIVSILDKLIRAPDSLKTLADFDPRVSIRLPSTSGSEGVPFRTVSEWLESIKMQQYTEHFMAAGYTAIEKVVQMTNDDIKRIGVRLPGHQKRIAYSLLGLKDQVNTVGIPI

[7] = biological target: Serine/threonine-protein kinase N2 (Homo sapiens) (UniProt Q16513); assay: Inhibition of PRK2 (unknown origin) assessed as remaining enzyme activity at 10 uM by radioactive [33P]-ATP filter binding assay
Serine/threonine-protein kinase N2 (Homo sapiens), sequence (Q16513 whole entry, looked up): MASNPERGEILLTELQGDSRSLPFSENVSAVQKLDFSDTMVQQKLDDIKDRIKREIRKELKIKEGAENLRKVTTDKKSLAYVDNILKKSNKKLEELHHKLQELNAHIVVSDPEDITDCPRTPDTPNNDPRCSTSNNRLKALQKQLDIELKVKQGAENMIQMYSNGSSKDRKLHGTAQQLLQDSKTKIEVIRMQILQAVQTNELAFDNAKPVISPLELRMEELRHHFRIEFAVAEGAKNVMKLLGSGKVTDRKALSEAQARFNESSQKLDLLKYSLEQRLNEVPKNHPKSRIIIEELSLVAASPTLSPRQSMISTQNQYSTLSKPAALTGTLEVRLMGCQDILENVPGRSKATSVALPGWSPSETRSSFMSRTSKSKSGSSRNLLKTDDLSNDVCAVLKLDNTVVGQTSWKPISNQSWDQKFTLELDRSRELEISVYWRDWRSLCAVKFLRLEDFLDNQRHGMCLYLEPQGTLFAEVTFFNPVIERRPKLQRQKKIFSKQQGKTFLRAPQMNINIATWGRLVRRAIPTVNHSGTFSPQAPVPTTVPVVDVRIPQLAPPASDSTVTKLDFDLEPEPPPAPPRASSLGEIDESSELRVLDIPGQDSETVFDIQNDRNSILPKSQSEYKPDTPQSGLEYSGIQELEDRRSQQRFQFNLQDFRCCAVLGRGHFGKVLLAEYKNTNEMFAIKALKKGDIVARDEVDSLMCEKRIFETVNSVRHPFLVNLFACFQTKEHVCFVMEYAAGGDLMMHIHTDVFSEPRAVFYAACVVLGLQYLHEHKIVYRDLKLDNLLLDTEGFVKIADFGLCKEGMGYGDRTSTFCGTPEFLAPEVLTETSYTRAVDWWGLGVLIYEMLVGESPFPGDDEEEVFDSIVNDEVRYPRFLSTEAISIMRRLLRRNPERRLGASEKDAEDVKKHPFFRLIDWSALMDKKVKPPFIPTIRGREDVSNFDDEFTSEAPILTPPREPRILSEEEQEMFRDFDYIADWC

[8] = biological target: Mitogen-activated protein kinase kinase kinase 9 (Homo sapiens) (UniProt P80192); assay: Inhibition of MLK1 (unknown origin) assessed as remaining enzyme activity at 10 uM by radioactive [33P]-ATP filter binding assay
Mitogen-activated protein kinase kinase kinase 9 (Homo sapiens), sequence (P80192 whole entry, looked up): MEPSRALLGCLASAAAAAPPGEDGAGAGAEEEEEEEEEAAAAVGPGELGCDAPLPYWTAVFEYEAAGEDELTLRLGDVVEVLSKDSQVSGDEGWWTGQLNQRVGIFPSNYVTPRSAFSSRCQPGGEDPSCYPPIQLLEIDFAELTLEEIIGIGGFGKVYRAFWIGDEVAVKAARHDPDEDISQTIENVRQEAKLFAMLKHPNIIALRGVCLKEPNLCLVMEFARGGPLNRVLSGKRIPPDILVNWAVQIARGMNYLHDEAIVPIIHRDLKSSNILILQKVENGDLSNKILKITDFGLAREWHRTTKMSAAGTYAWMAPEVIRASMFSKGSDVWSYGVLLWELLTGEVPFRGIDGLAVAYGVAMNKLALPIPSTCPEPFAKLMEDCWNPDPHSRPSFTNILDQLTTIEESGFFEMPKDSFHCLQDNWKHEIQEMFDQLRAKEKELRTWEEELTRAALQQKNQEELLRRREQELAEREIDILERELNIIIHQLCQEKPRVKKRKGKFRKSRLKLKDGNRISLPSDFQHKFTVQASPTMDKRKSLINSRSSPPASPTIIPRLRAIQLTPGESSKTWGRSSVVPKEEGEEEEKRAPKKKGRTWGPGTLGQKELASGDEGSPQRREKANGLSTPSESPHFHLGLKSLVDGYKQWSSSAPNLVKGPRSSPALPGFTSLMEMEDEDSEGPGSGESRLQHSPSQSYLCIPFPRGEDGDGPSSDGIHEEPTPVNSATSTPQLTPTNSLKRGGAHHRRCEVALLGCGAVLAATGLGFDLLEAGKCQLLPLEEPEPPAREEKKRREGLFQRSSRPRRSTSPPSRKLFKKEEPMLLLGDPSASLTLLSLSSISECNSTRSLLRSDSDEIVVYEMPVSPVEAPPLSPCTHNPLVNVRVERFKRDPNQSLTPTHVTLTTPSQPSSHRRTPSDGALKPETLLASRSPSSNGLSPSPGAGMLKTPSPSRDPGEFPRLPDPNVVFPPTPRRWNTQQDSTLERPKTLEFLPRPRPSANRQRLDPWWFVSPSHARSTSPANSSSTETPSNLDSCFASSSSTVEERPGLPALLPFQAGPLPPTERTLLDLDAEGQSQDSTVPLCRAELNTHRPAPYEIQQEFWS

[9] = biological target: Serine/threonine-protein kinase tousled-like 1 (Homo sapiens) (UniProt Q9UKI8); assay: Inhibition of TLK1 (unknown origin) assessed as remaining enzyme activity at 10 uM by radioactive [33P]-ATP filter binding assay
[10] = biological target: Ephrin type-A receptor 4 (Homo sapiens) (UniProt P54764); assay: Inhibition of EPHA4 (unknown origin) assessed as remaining enzyme activity at 10 uM by radioactive [33P]-ATP filter binding assay; summary of the method: as §1
[11] = biological target: Dual specificity testis-specific protein kinase 1 (Homo sapiens) (UniProt Q15569); assay: Inhibition of TESK1 (unknown origin) assessed as remaining enzyme activity at 10 uM by radioactive [33P]-ATP filter binding assay
[12] = biological target: MAP kinase-interacting serine/threonine-protein kinase 2 (Homo sapiens) (UniProt Q9HBH9); assay: Inhibition of MNK2 (unknown origin) assessed as remaining enzyme activity at 10 uM by radioactive [33P]-ATP filter binding assay
MAP kinase-interacting serine/threonine-protein kinase 2 (Homo sapiens), sequence (Q9HBH9 whole entry, looked up): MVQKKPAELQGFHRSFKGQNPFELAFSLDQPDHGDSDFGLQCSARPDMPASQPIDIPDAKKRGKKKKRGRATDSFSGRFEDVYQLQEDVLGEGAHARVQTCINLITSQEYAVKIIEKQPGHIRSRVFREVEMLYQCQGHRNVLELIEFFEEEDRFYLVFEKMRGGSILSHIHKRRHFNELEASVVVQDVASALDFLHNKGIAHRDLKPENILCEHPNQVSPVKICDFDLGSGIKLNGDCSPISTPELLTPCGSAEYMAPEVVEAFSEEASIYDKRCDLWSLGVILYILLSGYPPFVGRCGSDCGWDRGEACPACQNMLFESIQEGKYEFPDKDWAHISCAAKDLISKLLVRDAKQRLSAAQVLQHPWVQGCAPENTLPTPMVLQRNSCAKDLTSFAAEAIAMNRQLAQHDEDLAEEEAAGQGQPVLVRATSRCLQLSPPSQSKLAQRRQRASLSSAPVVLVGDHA

[13] = biological target: Mitogen-activated protein kinase kinase kinase 7, TAK1 (Homo sapiens) (UniProt O43318); assay: Inhibition of TAK1 (unknown origin) assessed as remaining enzyme activity at 10 uM by radioactive [33P]-ATP filter binding assay
[14] = biological target: Testis-specific serine/threonine-protein kinase 1 (Homo sapiens) (UniProt Q9BXA7); assay: Inhibition of TSSK1 (unknown origin) assessed as remaining enzyme activity at 10 uM by radioactive [33P]-ATP filter binding assay
[15] = system: Huh-7; assay: Induction of cell death in human HuH7 cells assessed as induction of intracytoplasmic vacuoles at cytotoxic IC50 level after 72 hrs by inverted light microscopy; type: functional, cell-based
Summary of the method: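 They were viewed under an inverted light microscope at 20× for death morphology, including intracytoplasmic vacuoles.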

[16] = biological target: Ribosomal protein S6 kinase beta-1 (Homo sapiens) (UniProt P23443); assay: Inhibition of S6K1 (unknown origin) assessed as remaining enzyme activity at 10 uM by radioactive [33P]-ATP filter binding assay
[17] = biological target: NUAK family SNF1-like kinase 1 (Homo sapiens) (UniProt O60285); assay: Inhibition of NUAK1 (unknown origin) assessed as remaining enzyme activity at 10 uM by radioactive [33P]-ATP filter binding assay
[18] = Induction of cell cycle arrest in human Mahlavu cells assessed as accumulation at G2/M phase at cytotoxic IC50 level after 48 hrs by propidium iodide staining based FACS method; type: functional
[19] = Induction of cell cycle arrest in human HuH7 cells assessed as accumulation at G0/G1 phase at cytotoxic IC50 level after 48 hrs by propidium iodide staining based FACS method; type: functional, Huh-7
Summary of the method: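 Huh7 cells were seeded at 150,000–300,000 per 100-mm dish and left 24 h. […] Cells were stained with a propidium iodide-containing cell cycle reagent, and subG1, G0/G1, S and G2/M fractions were scored by flow cytometry.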

[20] = biological target: Serine/threonine-protein kinase pim-3 (Homo sapiens) (UniProt Q86V86); assay: Inhibition of PIM3 (unknown origin) assessed as remaining enzyme activity at 10 uM by radioactive [33P]-ATP filter binding assay
[21] = biological target: Serine/threonine-protein kinase PAK 4 (Homo sapiens) (UniProt O96013); assay: Inhibition of PAK4 (unknown origin) assessed as remaining enzyme activity at 10 uM by radioactive [33P]-ATP filter binding assay
[22] = biological target: Eukaryotic translation initiation factor 2-alpha kinase 3 (Homo sapiens) (UniProt Q9NZJ5); assay: Inhibition of EIF2AK3 (unknown origin) assessed as remaining enzyme activity at 10 uM by radioactive [33P]-ATP filter binding assay; summary of the method: as §1
[23] = biological target: Casein kinase I isoform gamma-2 (Homo sapiens) (UniProt P78368); assay: Inhibition of CK1gamma2 (unknown origin) assessed as remaining enzyme activity at 10 uM by radioactive [33P]-ATP filter binding assay; summary of the method: as §1
[24] = Cytotoxicity against human HCT116 cells after 72 hrs by SRB assay; type: functional, cell-based; conditions: HCT-116, 72 h
Summary of the method: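 Cells kept in DMEM with 10% FCS and penicillin/streptomycin at 37°C, 5% CO2. 2000–3000 cells/well were seeded, and medium was refreshed the next day. DMSO solutions were added over 2.5–40 µM with matched DMSO-only controls for 72 h. Cells were then TCA-fixed, stained with 0.4% SRB in 1% acetic acid, solubilized in 10 mM Tris pH 8 and read at 515 nm. Data were normalized to DMSO wells and expressed as mean ±SD.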

[25] = biological target: Inhibitor of nuclear factor kappa-B kinase subunit epsilon (Homo sapiens) (UniProt Q14164); assay: Inhibition of IKKepsilon (unknown origin) assessed as remaining enzyme activity at 10 uM by radioactive [33P]-ATP filter binding assay
[26] = biological target: CDK2/Cyclin A2 (Homo sapiens) (UniProt P24941+P20248); assay: Inhibition of CDK2/Cyclin A (unknown origin) assessed as remaining enzyme activity at 10 uM by radioactive [33P]-ATP filter binding assay; type: protein-complex assay; summary of the method: as §1
[27] = biological target: Aurora kinase B (Homo sapiens) (UniProt Q96GD4); assay: Inhibition of Aurora B (unknown origin) assessed as remaining enzyme activity at 10 uM by radioactive [33P]-ATP filter binding assay; summary of the method: as §1

- Activity [1]: 118%
- Activity [2]: 113%
- Activity [3]: 94%
- Activity [4]: 114%
- Activity [5]: 114%
- Activity [6]: 111%
- Activity [7]: 98%
- Activity [8]: 90%
- Activity [9]: 114%
- Activity [10]: 125%
- Activity [11]: 76%
- Activity [12]: 109%
- Activity [13]: 91%
- Activity [14]: 90%
- Activity [16]: 88%
- Activity [17]: 100%
- Activity [20]: 113%
- Activity [21]: 105%
- Activity [22]: 96%
- Activity [23]: 99%
- Activity [25]: 112%
- Activity [26]: 102%
- Activity [27]: 104%
Compound: Cc1ccc(-c2cc(C(=O)Nc3ccnc(Cl)c3)nn2-c2ccc3ccccc3n2)cc1
- Activity [15]: Active
- Activity [18]: 19.9%
- Activity [19]: 40.1%
- IC50 [24]: 1100 nM
